Measured values reported in ChEMBL document CHEMBL3091303, “1,3-Dialkyl-substituted tetrahydropyrimido[1,2-f]purine-2,4-diones as multiple target drugs for the potential treatment of neurodegenerative diseases” (Bioorg Med Chem, 2013).

Key:
[1] = biological target: Adenosine receptor A2a (Rattus norvegicus) (UniProt P30543); assay: Displacement of [3H]MSX-2 from adenosine A2A receptor in rat brain striatum relative to control; assay type: tissue-based; parameters: concentration or dose not given beside the values; conditions: concentration not given here
How it was run: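 Radioligand binding to rat A2A receptors in rat brain striatal membrane preparations, reported as % inhibition of radioligand binding at the indicated concentration.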

Adenosine receptor A1 [2] = biological target: T1, Adenosine receptor A1 (Rattus norvegicus, UniProt P25099); assay: Displacement of [3H]CCPA from adenosine A1 receptor in rat brain cortex; assay type: tissue-based
T1 sequence (P25099 whole entry): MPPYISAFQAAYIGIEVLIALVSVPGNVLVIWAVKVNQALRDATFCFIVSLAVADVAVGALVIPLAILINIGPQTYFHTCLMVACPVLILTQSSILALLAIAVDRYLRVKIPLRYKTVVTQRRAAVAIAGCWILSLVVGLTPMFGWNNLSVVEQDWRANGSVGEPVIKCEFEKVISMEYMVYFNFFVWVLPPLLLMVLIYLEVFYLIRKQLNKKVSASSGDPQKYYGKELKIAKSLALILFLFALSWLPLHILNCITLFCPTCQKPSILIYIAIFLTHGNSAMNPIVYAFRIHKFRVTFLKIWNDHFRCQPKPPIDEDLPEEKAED
How it was run: (§1)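 Radioligand binding to rat A1 receptors in rat brain cortical membrane preparations. Values are given as Ki, or as % inhibition of radioligand binding at the indicated concentration.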

[3] = biological target: T2, Amine oxidase [flavin-containing] B (Homo sapiens, UniProt P27338); assay: Inhibition of human MAO-B
T2 sequence (P27338 whole entry): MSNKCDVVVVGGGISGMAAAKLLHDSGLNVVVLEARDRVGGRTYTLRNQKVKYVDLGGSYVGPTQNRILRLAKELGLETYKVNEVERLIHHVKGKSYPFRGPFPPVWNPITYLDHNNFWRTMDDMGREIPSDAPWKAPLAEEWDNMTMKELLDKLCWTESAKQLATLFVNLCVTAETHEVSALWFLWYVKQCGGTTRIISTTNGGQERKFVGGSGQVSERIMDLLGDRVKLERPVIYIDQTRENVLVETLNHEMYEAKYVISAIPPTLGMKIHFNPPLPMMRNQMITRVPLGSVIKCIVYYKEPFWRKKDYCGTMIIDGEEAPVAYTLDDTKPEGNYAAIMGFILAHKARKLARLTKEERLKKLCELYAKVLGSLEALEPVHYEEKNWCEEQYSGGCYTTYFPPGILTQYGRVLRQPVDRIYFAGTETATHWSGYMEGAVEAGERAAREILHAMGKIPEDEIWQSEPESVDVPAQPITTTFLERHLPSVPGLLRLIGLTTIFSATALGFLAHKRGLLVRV

[4] = biological target: T3, Adenosine receptor A1 (Rattus norvegicus) (UniProt P25099); assay: Displacement of [3H]CCPA from adenosine A1 receptor in rat brain cortex relative to control; assay type: tissue-based; parameters: concentration or dose not given beside the values; conditions: concentration not given here; how it was run: as §1
T3 sequence (whole entry): T1 sequence (P25099 whole entry)

[5] = biological target: T4, Adenosine receptor A2b (Homo sapiens) (UniProt P29275); assay: Displacement of [3H]PSB-603 from human adenosine A2B receptor relative to control; parameters: concentration or dose not given beside the values; conditions: concentration not given here
T4 sequence (whole entry): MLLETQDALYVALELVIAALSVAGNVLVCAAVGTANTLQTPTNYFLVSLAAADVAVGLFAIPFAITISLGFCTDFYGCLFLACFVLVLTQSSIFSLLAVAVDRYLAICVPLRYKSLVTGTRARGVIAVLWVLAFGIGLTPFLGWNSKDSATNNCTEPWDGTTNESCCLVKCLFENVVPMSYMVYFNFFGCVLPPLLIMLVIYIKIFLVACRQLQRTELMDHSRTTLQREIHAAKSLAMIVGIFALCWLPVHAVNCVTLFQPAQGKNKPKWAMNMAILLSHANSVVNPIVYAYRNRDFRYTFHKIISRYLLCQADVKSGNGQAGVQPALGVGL

Adenosine receptor A2b = biological target: T5, Adenosine receptor A2b (Homo sapiens, UniProt P29275); assay: Displacement of [3H]PSB-603 from human adenosine A2B receptor
T5 sequence (P29275 whole entry): T4 sequence (whole entry)

Adenosine receptor A2a [6] = biological target: Adenosine receptor A2a (Rattus norvegicus, UniProt P30543); assay: Displacement of [3H]MSX-2 from adenosine A2A receptor in rat brain striatum; assay type: tissue-based
[7] = biological target: T6, MAO-B (amine oxidase [flavin-containing] B) (Homo sapiens, UniProt P27338); assay: Inhibition of human MAO-B at 10 uM relative to control
T6 sequence (P27338 whole entry): T2 sequence (P27338 whole entry)
How it was run: (§2)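 Human MAO-A and MAO-B inhibition, screened first at a test concentration of 10 µM.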

Adenosine receptor A3 = biological target: T7, Adenosine receptor A3 (Homo sapiens, UniProt P0DMS8); assay: Displacement of [3H]PSB-11 from human adenosine A3 receptor expressed in CHO cells; assay type: cell-based
T7 sequence (P0DMS8 whole entry): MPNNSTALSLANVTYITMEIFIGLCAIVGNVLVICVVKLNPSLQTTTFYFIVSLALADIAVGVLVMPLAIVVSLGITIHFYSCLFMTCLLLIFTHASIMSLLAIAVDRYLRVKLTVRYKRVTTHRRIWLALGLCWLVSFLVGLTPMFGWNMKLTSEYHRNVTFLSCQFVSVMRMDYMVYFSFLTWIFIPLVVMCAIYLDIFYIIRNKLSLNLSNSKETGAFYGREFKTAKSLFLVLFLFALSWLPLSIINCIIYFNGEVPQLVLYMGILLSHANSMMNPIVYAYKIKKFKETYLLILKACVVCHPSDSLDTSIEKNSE

[8] = biological target: T8, Adenosine receptor A3 (Homo sapiens) (UniProt P0DMS8); assay: Displacement of [3H]PSB-11 from human adenosine A3 receptor expressed in CHO cells relative to control; assay type: cell-based; parameters: concentration or dose not given beside the values; conditions: concentration not given here
T8 sequence (whole entry): T7 sequence (P0DMS8 whole entry)

[9] = biological target: T9, MAO-A (amine oxidase [flavin-containing] A) (Homo sapiens, UniProt P21397); assay: Inhibition of human MAO-A at 10 uM relative to control; how it was run: as §2
T9 sequence (P21397 whole entry): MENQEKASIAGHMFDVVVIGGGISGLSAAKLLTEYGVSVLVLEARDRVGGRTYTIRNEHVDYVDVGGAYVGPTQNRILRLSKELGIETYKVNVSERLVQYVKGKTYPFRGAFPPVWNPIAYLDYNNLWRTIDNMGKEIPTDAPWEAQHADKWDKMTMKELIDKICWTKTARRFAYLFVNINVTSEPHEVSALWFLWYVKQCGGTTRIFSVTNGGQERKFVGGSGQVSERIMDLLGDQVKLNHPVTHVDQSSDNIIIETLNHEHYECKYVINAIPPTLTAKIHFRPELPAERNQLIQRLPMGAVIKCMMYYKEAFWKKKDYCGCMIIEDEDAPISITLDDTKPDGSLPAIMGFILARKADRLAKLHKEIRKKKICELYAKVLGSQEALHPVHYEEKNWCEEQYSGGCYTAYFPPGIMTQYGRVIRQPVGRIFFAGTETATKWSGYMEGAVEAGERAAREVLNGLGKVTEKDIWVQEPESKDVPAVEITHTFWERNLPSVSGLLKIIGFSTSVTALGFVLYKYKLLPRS

Adenosine receptor A1 [10] = biological target: T10, Adenosine receptor A1 (Homo sapiens, UniProt P30542); assay: Displacement of [3H]CCPA from human adenosine A1 receptor expressed in CHO cells; assay type: cell-based
T10 sequence (P30542 whole entry): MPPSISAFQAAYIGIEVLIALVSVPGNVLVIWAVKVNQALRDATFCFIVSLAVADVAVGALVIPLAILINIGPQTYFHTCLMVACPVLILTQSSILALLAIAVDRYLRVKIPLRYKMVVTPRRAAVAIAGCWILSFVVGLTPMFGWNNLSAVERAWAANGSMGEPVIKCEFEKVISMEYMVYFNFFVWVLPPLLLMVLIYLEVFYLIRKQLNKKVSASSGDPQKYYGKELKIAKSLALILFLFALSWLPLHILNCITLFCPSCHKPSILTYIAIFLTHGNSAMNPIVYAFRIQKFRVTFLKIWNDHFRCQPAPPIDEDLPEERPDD
How it was run: (§3)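 Radioligand binding to human receptors recombinantly expressed in Chinese hamster ovary (CHO) cells. Results are Ki, or % inhibition of radioligand binding at the indicated concentration.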

Adenosine receptor A2a [11] = biological target: Adenosine receptor A2a (Homo sapiens, UniProt P29274); assay: Displacement of [3H]MSX-2 from human adenosine A2A receptor expressed in CHO cells; assay type: cell-based; how it was run: as §3
[12] = biological target: T11, Amine oxidase [flavin-containing] A (Homo sapiens, UniProt P21397); assay: Inhibition of human MAO-A; how it was run: as §2
T11 sequence (P21397 whole entry): T9 sequence (P21397 whole entry)

Chain of Adenosine receptor A2a (Rattus norvegicus) (P30543 whole entry): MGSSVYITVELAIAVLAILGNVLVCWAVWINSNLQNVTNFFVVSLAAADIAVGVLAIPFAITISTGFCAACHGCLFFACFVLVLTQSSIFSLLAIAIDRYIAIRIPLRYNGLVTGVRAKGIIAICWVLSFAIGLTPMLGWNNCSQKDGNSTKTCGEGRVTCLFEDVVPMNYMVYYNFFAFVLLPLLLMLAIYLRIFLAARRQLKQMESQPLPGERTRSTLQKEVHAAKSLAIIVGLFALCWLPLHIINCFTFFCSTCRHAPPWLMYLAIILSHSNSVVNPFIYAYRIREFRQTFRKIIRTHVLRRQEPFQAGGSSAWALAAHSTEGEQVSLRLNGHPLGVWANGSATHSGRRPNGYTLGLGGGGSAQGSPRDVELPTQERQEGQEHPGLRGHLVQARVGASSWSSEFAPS
Chain of Adenosine receptor A2a (Rattus norvegicus, UniProt P30543) (P30543 whole entry): as above
Chain of Adenosine receptor A2a (Homo sapiens, UniProt P29274) (P29274 whole entry): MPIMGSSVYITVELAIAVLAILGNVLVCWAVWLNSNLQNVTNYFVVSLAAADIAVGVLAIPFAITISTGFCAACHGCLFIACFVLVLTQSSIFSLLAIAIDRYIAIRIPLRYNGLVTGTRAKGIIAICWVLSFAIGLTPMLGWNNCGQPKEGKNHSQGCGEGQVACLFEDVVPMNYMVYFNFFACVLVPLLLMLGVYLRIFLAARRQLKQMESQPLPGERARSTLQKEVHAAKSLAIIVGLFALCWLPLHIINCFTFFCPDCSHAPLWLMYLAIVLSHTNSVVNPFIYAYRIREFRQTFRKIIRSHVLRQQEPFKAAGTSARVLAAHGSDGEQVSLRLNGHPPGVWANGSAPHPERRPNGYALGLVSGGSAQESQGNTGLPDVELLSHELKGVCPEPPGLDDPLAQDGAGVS

SMILES | inhibition [1] | Ki (Adenosine receptor A1 [2]) | IC50 [3] | inhibition [4] | inhibition [5] | Ki (Adenosine receptor A2b) | Ki (Adenosine receptor A2a [6]) | inhibition at 10 µM [7] | Ki (Adenosine receptor A3) | inhibition [8] | inhibition at 10 µM [9] | Ki (Adenosine receptor A1 [10]) | Ki (Adenosine receptor A2a [11]) | IC50 [12]
CCCn1c(=O)c2c(nc3n2CCCN3CC(=O)N2CCN(c3ccccc3)CC2)n(CCC)c1=O | 27% | > 1.5 µM | 10 µM | 18% | 6% | > 1 µM | > 10 µM | 46% | 2.45 µM |  |  |  |  | 
CCCn1c(=O)c2c(nc3n2CCCN3CC(=O)N2CCN(c3ccc(Cl)cc3)CC2)n(CCC)c1=O | 36% | > 1.5 µM | 10 µM | 19% | 7% | > 1 µM | > 10 µM | 52% | 0.762 µM |  | -2% |  |  | > 10 µM
CCn1c(=O)c2c(nc3n2CCCN3CCN2CCCCC2)n(CC)c1=O | 44% | 1.07 µM | > 10 µM |  | 2% | > 0.3 µM | > 10 µM | 34% | > 1 µM | 13% |  |  |  | 
CCCn1c(=O)c2c(nc3n2CCCN3CC(=O)N2CCN(Cc3ccc(OC)cc3)CC2)n(CCC)c1=O | 33% | > 1.5 µM | > 10 µM | 18% | 4% | > 1 µM | > 10 µM | 30% | 1.6 µM |  |  |  |  | 

Further lines, results first:

inhibition [1] | Ki (Adenosine receptor A1 [2]) | IC50 [3] | inhibition [4] | inhibition [5] | Ki (Adenosine receptor A2b) | Ki (Adenosine receptor A2a [6]) | inhibition at 10 µM [7] | Ki (Adenosine receptor A3) | inhibition [8] | inhibition at 10 µM [9] | Ki (Adenosine receptor A1 [10]) | Ki (Adenosine receptor A2a [11]) | IC50 [12] | SMILES
 | 0.165 µM | 0.193 µM |  | 4% | > 1 µM | 1.64 µM |  | > 10 µM | 14% | 1% | 1.7 µM | 3.78 µM | > 10 µM | Cn1c(=O)c2c(nc3n2CCCN3Cc2cc(Cl)cc(Cl)c2)n(C)c1=O
 | > 10 µM | > 10 µM | 21% | 11% | > 1 µM | 5.54 µM | 58% | > 10 µM | 21% |  |  | 4.61 µM |  | Cn1c(=O)c2c(nc3n2CCCN3c2cc(Cl)cc(Cl)c2)n(C)c1=O
40% | > 1.5 µM | 10 µM | 3% |  | > 1 µM | > 10 µM | 40% | > 10 µM | 32% | 1% |  |  | > 10 µM | Cn1c(=O)c2c(nc3n2CCCN3CC(=O)N2CCN(c3ccccc3)CC2)n(C)c1=O
